According to EPA's CvTdb concentration-time database:
Several values for one entry are separate records, joined by “and”; a condition that tells them apart may be missing. Equal entries are not always repeated.

Legend:
rat [1] = test: concentration in blood after dosing; negative times count back from the end of exposure; details: inhalation
rat [2] = test: concentration in blood after dosing; details: dosed: toluene, 3000 ppm, dermal, duration: 4 hr, male, F344
rat [3] = test: concentration in blood after dosing; details: dosed: toluene, 3000 ppm, dermal, duration: 4 hr, male, F344; remark: listed apart in the source
human [4] = test: concentration in blood after dosing; details: dosed: toluene, 100 ppm, dermal, duration: 30 min, person
Outline: (§1)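 A PubMed search, classifier screening and manual review identified published in vivo toxicokinetic studies, which together with two structured collections supplied concentration-versus-time and amount-versus-time points. Points were mostly digitised from plot screenshots with WebPlotDigitizer, otherwise copied from tables. Dose, route, subject details and medium were hand-curated from each paper, and sampling and analytical methods are those of the sources, often unreported.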

rat [5] = test: concentration in blood after dosing; details: duration: 4 hr, male
rat [6] = test: concentration in blood after dosing; details: dosed: toluene, 3000 ppm, dermal, duration: 4 hr, male, F344; remark: listed apart in the source
rat [7] = test: concentration in blood after dosing; details: dosed: toluene, 3000 ppm, dermal, duration: 4 hr, male, F344; remark: listed apart in the source
rat [8] = test: concentration in blood after dosing; details: dosed: toluene, 3000 ppm, dermal, duration: 4 hr, male, F344; remark: listed apart in the source
human [9] = test: concentration in Capillary Blood after dosing; details: dosed: toluene, 200 mg/m^3, inhalation, duration: 2 hr, male
Outline: as §1

rat [10] = test: amount in expired air after dosing (umol); details: dosed: methanol, 100 mg/kg, iv, male, CDF(F344)/CrlBR

CC(C)O [isopropanol]
rat [1], dosed: isopropanol, duration: 360 min
Details | concentration in blood [ng/mL]
0.3018 h, 476 ppm | 26000
0.31 h, 4960 ppm | 738000
0.5307 h, 476 ppm | 18300
0.5409 h, 4960 ppm | 647000
1.039 h, 476 ppm | 12200
1.102 h, 4960 ppm | 552000
1.98 h, 476 ppm | 6110
2.098 h, 4960 ppm | 367000
3.047 h, 476 ppm | 6110
3.117 h, 4960 ppm | 240000
5.995 h, 476 ppm | 1530
6.019 h, 4960 ppm | 67200
12.07 h, 4960 ppm | 12200
98 s, 4960 ppm | 871000

concentration in blood [ng/mL], rat [1], dosed: isopropanol, duration: 360 min, during exposure
Details | -195 s | -5.546 h | -5.517 h | -5.06 h | -4.913 h | -3.002 h | -2.938 h
476 ppm | 32100 | – | 7640 | 12200 | – | 21400 | –
4960 ppm | – | 141000 | – | – | 241000 | – | 544000

Cc1ccccc1 [toluene]
Details | concentration in Capillary Blood [nM] | concentration in blood
human [4], 0.2477 h | – | 510 nM
human [4], 0.499 h | – | 1720 nM
human [4], 0.7454 h | – | 1620 nM
human [4], 0.9948 h | – | 1210 nM
human [4], 1.5 h | – | 941 nM
human [4], 2.49 h | – | 655 nM
human [4], 3.495 h | – | 453 nM
human [9], 0.1631 h | 5870 | –
human [9], 0.2703 h | 6730 | –
human [9], 0.5028 h | 8250 | –
human [9], 0.7659 h | 9110 | –
human [9], 1.003 h | 9630 | –
human [9], 1.104 h | 9000 | –
human [9], 1.493 h | 10300 | –
human [9], 1.737 h | 10300 | –
human [9], 1.969 h | 10400 | –
human [9], 2.075 h | 4980 | –
human [9], 2.15 h | 4310 | –
human [9], 2.236 h | 4010 | –
human [9], 2.514 h | 3210 | –
human [9], 3.028 h | 1540 | –
human [9], 3.361 h | 1330 | –
human [9], 3.69 h | 1220 | –
human [9], 4.023 h | 1050 | –
human [9], 4.349 h | 959 | –
human [9], 4.444 h | 711 | –
human [9], 4.673 h | 867 | –
human [9], 5.349 h | 763 | –
human [9], 5.678 h | 671 | –
human [9], 5.993 h | 632 | –
human [9], 334 s | 4060 | –
rat [2], 0.5 h | – | 2160 ng/mL
rat [2], 1 h | – | 3520 ng/mL
rat [2], 2 h | – | 5470 ng/mL
rat [2], 3 h | – | 4800 ng/mL
rat [2], 4 h | – | 7390 ng/mL
rat [3], 0.5 h | – | 1830 ng/mL
rat [3], 1 h | – | 3670 ng/mL
rat [3], 2 h | – | 5070 ng/mL
rat [3], 3 h | – | 5760 ng/mL
rat [3], 4 h | – | 7030 ng/mL
rat [6], 0.5 h | – | 1230 ng/mL
rat [6], 1 h | – | 2720 ng/mL
rat [6], 2 h | – | 4560 ng/mL
rat [6], 3 h | – | 5160 ng/mL
rat [6], 4 h | – | 5840 ng/mL
rat [7], 0.5 h | – | 2910 ng/mL
rat [7], 1 h | – | 5540 ng/mL
rat [7], 2 h | – | 6830 ng/mL
rat [7], 3 h | – | 8230 ng/mL
rat [7], 4 h | – | 8240 ng/mL
rat [8], 0.5 h | – | 4120 ng/mL
rat [8], 1 h | – | 1330 ng/mL
rat [8], 2 h | – | 8440 ng/mL
rat [8], 3 h | – | 10100 ng/mL
rat [8], 4 h | – | 12100 ng/mL

rat [5], dosed: toluene, 3000 ppm, dermal, F344
Details | concentration in blood [ng/mL]
0.5 h | 4530
1 h | 5230
2 h | 5470
3 h | 6610
4 h | 6640

rat [1], dosed: toluene, 100 ppm, duration: 2 hr, male, Wistar
Details | concentration in blood [nM]
0.996 h | 2600
2.004 h | 1520

rat [1], dosed: toluene, 100 ppm, duration: 2 hr, male, Wistar, during exposure
Details | concentration in blood [nM]
-20 s | 8210
-1.759 h | 5580
-1.503 h | 6410
-1.005 h | 6950
-0.5053 h | 9060

c1ccoc1 [furan]
rat [5], dosed: furan, inhalation, Fischer-344
Details | concentration in blood
0.1053 h, 52 ppm | 111 ng/mL
0.1054 h, 52 ppm | 93 ng/mL
0.1745 h, 107 ppm | 142 ng/mL
0.3024 h, 107 ppm | 101 ng/mL
0.3025 h, 107 ppm | 88.4 ng/mL
0.5398 h, 208 ppm | 98.4 ng/mL
0.54 h, 208 ppm | 82.3 ng/mL
0.7855 h, 208 ppm | 47 ng/mL
0.7856 h, 208 ppm | 41.2 ng/mL
0.7857 h, 208 ppm | 35.7 ng/mL
130 s, 107 ppm | 387 ng/mL and 348 ng/mL
131 s, 107 ppm | 309 ng/mL
132 s, 208 ppm | 945 ng/mL
133 s, 208 ppm | 772 ng/mL and 654 ng/mL

O=C=O [carbon dioxide]
rat [10]
Details | amount in expired air
0.2199 h | 1.76
0.5362 h | 6.28
0.9412 h | 13.1
1.448 h | 25.8
1.93 h | 37.7
2.933 h | 81.5
4.445 h | 151
5.995 h | 221
8.01 h | 278
10.01 h | 322
12.03 h | 335
15.08 h | 344
